Measured values reported in ChEMBL document CHEMBL3352130, “Bioactive clerodane diterpenoids from the twigs of Casearia balansae” (J Nat Prod, 2014).
≈ marks a conversion by molar mass, not a printed value. Calls of active or inactive are those of the source. No cut-off for these calls is given here.

Tests used:
PC-12 [1] = assay: Induction of neurite outgrowth in rat PC12 cells incubated for 96 hrs by phase contrast microscopy; assay type: functional, cell-based
Method in brief: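 PC12 cells grown at 37 °C in DMEM with 5% FBS and 5% horse serum, then dissociated with 1 mM EGTA in PBS for 15 min. Seeded at 3 × 10^4 cells/well on poly-L-lysine. After 24 h, switched to 1% FBS/1% HS with test compounds at various concentrations and no NGF, for 96 h. NGF 100 ng/mL served as positive control. Neurite-bearing cells: process ≥ cell-body diameter, as % of ≥100 cells × 3 fields × 6 wells. Triplicate.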

PC-12 [2] = assay: Stimulation of NGF-mediated neurite outgrowth in rat PC12 cells incubated for 96 hrs by phase contrast microscopy; assay type: functional, cell-based; settings: for EC50: PC-12, 96 h
Method in brief: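 PC12 cells cultured and dissociated with EGTA as above, then plated on poly-L-lysine at 3 × 10^4 cells/well. After 24 h, exposed for 96 h to 20 ng/mL NGF plus graded compound concentrations in 1% FBS/1% HS. Phase-contrast count of cells with neurites ≥ soma diameter, as % of ≥100 cells per field (3 fields/well, 6 wells/sample). Triplicate runs. EC50 from linear or nonlinear concentration–response regression.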

Row | Compound | Activity (PC-12 [1]) | Activity (PC-12 [2]) | EC50 (PC-12 [2]) [µg/mL]
1 | C=CC(=C)CC[C@]1(C)[C@H](C)CC[C@@]23C(=C[C@H](OC(=O)C(C)CC)C[C@@H]12)[C@@H](OC(=O)CCC)O[C@H]3OC(C)=O (stereo partly specified) | inactive | inactive | –
2 | C=CC(=C)CC[C@]1(C)[C@H](C)CC[C@@]23[C@H](OC(C)=O)O[C@H](OC(C)=O)[C@@H]2CC(=O)C[C@@H]13 | inactive | inactive | –
3 | C=CC(=C)CC[C@]1(C)[C@H](C)C[C@H](OC)[C@@]2(C=O)C(C=O)=C[C@H](OC(=O)C(C)CC)C[C@@H]12 (stereo partly specified) | inactive | inactive | –
4 | C=CC(=C)CC[C@]1(C)[C@H](C)C[C@H](OC)[C@@]23C(=C[C@@H](OC(C)=O)C[C@@H]12)[C@@H](OC)O[C@H]3OC(C)=O | inactive | Dose-dependent effect | 2.4 (≈ 5.19 µM)
5 | C=CC(=C)CC[C@]1(C)[C@H](C)CC[C@@]23C(=CC(=O)C[C@@H]12)[C@@H](OC(=O)CCC)O[C@H]3OC(C)=O | inactive | inactive | –
6 | C=CC(=C)CC[C@]1(C)[C@H]2C[C@H](OC(=O)C(C)CC)C=C3[C@H](OC)O[C@H](OC(C)=O)[C@@]32[C@H](O)C[C@@H]1C (stereo partly specified) [CASEAMEMBRIN B] | inactive | Dose-dependent effect | 7.5 (≈ 15.3 µM)
7 | C=CC(=C)CC[C@]1(C)[C@H](C)C[C@H](OC)[C@@]23C(=C[C@H](OC(=O)CCC)C[C@@H]12)[C@@H](OC(=O)CCC)O[C@H]3OC(C)=O | inactive | Dose-dependent effect | 20.2 (≈ 36.9 µM)
8 | C=CC(=C)CC[C@]1(C)[C@H](C)C[C@H](OC)[C@@]23C(=CC(=O)C[C@@H]12)[C@@H](OC(C)=O)O[C@H]3OC(C)=O | inactive | Dose-dependent effect | 2.5 (≈ 5.6 µM)
9 | C=CC(=C)CC[C@]1(C)[C@H](C)C[C@H](OC)[C@@]23C(=C[C@H](OC(=O)C(C)CC)C[C@@H]12)[C@@H](OC(=O)CCC)O[C@H]3OC(C)=O (stereo partly specified) | inactive | Dose-dependent effect | 12.7 (≈ 22.6 µM)
10 | C=CC(=C)CC[C@]1(C)[C@H](C)C[C@H](OC)[C@@]23C(=C[C@H](OC(=O)C(C)CC)C[C@@H]12)[C@@H](OC)O[C@H]3OC(C)=O (stereo partly specified) | inactive | Dose-dependent effect | 4 (≈ 7.93 µM)
